Here are results for 14 molecules from ChEMBL document CHEMBL1137548, “Synthesis and evaluation of naphthyridine compounds as antimalarial agents” (Bioorg Med Chem Lett, 2007).

Data set [1] concerns Plasmodium falciparum. The experiment in a line: Antimalarial activity against chloroquine-resistant Plasmodium falciparum W2. Format: functional, organism-based.
Data set [2] in a line: Toxicity in Swiss mouse after 10 days. Format: organism-based. Conditions: in vivo. Put shortly:
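Acute toxicity: a single drug injection into four non-infected random-bred Swiss mice, with deaths recorded 10 days after injection.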

Data set [3] relates to Plasmodium berghei. Description: Antimalarial activity against Plasmodium berghei infected Swiss mice (Mus musculus) by intraperitoneal dose. Type of data set: functional. Conditions: ip. The essentials: (§1)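 Infected mice dosed i.p. once daily for 4 days, with the first dose 1 h after i.p. inoculation with parasites. ED50 is the dose giving 50% inhibition of parasite growth versus vehicle-treated controls (equal volume of vehicle), read from a plot of activity (% of control) against log dose. P. berghei is the sensitive strain and P. yoelii nigeriensis the multidrug-resistant strain.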

Data set [4] concerns Plasmodium yoelii nigeriensis. Description: Antimalarial activity against Plasmodium yoelii nigeriensis infected Swiss mice (Mus musculus) by intraperitoneal dose. Type of data set: functional. Conditions: ip. The essentials: as §1
Data set [5] in a line: Therapeutic index, ratio of LD50 for Swiss mice (Mus musculus) to […] for Plasmodium berghei infected Swiss mice (Mus musculus). The note with it: read-out: Ratio LD50/ED50. The essentials: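 Ratio of acute LD50 to P. berghei ED50 in mice. LD50: one injection into four non-infected random-bred Swiss mice, deaths scored at 10 days. ED50: i.p. dosing once daily for 4 days, starting 1 h after i.p. parasite inoculation. Parasite growth inhibition is taken against vehicle-treated controls, and the value is read from % of control versus log dose.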

Data set [6] concerns Mastomys coucha. Description: Toxicity against Mastomys coucha assessed as methemoglobin levels at 15 mg/kg after 3 days. Type of data set: organism-based. Also noted: dose 15 mg/kg. Conditions: in vivo, 72 h. Put shortly: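 Mastomys coucha dosed at 15 mg/kg per day for 3 days, then blood methemoglobin measured as % MetHb. A vehicle group served as control. Values are mean±SEM per group from a set of three experiments.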

The term IC50 denotes the concentration needed to halve the response being measured. Broadly, the LD50 is the dose expected to kill half of the subjects tested. Lower therefore signals a more toxic substance. Usually ED50 stands for the midpoint of the dose-response relation. Higher therefore signals weaker potency.

In turn, `CCOc1cc(NC2(CCCN)CC2)c2nc(C(F)(F)F)ccc2n1` registered an IC50 in data set [1] of 58 nM. The LD50 at 240 h in data set [2] was more than 200 mg/kg. For the same molecule, the results for the ED50 in data set [3] and in data set [4] were 0.75 mg/kg and 0.68 mg/kg, respectively. Moreover, the selectivity ratio in data set [5] is more than 267. Besides, in data set [6], the Activity is 0.095%.
For `CC(C)Oc1cc(NC2(CCCN)CC2)c2nc(C(F)(F)F)ccc2n1`, 55 nM corresponded to half-maximal inhibition in data set [1] (IC50). In data set [2], this molecule displayed a median lethal dose (LD50) at 240 h of more than 200 mg/kg. The ED50 stood at 0.26 mg/kg in data set [3] and 0.23 mg/kg in data set [4]. In data set [5], the selectivity ratio is more than 769. Moreover, the Activity in data set [6] worked out at 0.14%.
`CC(C)Oc1cc(NC2(CCCN)CC2)c2ncccc2n1` returned an IC50 in data set [1] of 100 nM. The molecule also returned a 50% lethal dose (LD50) at 240 h in data set [2] of 175 mg/kg. Also, the ED50 in data set [3] was determined as 0.29 mg/kg; in data set [4], 0.38 mg/kg. Moreover, the selectivity ratio in data set [5] was 603. The Activity in data set [6] is reported as -0.1%.
In the case of `COc1cc(NC(C)(C)CCCN)c2nc(OC)ccc2n1`, in data set [1], the IC50 was found to be 33 nM. The same molecule returned an LD50 at 240 h in data set [2] of more than 200 mg/kg. Besides, the ED50 was 1.6 mg/kg in data set [3] and 2 mg/kg in data set [4]. In addition, the selectivity ratio in data set [5] was more than 125. In addition, in data set [6], the Activity was found to be 0.13%.
In the case of `COc1cc(NC(C)(C)CCCN)c2ncccc2n1`, in data set [1], the concentration for half-maximal inhibition (IC50) was found to be 65 nM. In data set [2], the LD50 at 240 h is 130 mg/kg. The figures for the ED50 in data set [3] and in data set [4] were 1.8 mg/kg and 2.1 mg/kg, respectively. Further, the selectivity ratio in data set [5] was found to be 72. In data set [6], the Activity came out at 0.1%.
`CCOc1cc(NC(C)(C)CCCN)c2ncccc2n1` showed an IC50 in data set [1] of 77 nM. Also, the LD50 at 240 h in data set [2] came out at 155 mg/kg. In addition, the 50% effective dose (ED50) worked out at 0.95 mg/kg in data set [3] and 0.89 mg/kg in data set [4]. The selectivity ratio in data set [5] was determined as 163. Besides, the Activity in data set [6] is given as -0.12%.
In data set [1], `COc1cc(NC2(CCCN)CC2)c2ncccc2n1` came in with an IC50 of 57 nM. For the same molecule, in data set [2], the LD50 at 240 h worked out at 145 mg/kg. The ED50 stood at 1.6 mg/kg in data set [3] and 1.4 mg/kg in data set [4]. Also, in data set [5], the selectivity ratio turned out to be 91. Moreover, the Activity in data set [6] is recorded as 0.1%.
As to `CCOc1cc(NC2(CCCN)CC2)c2ncccc2n1`, the IC50 in data set [1] was 72 nM. Also, the LD50 at 240 h in data set [2] came to 161 mg/kg. Moreover, the values for the ED50 in data set [3] and in data set [4] were 0.88 mg/kg and 1 mg/kg, respectively. The selectivity ratio in data set [5] came to 183. In addition, in data set [6], the Activity was -0.12%.
Regarding `COc1cc(NC(C)(C)CCCN)c2nc(C(F)(F)F)ccc2n1`, in data set [1], the IC50 was 21 nM. Further, the 50% lethal dose (LD50) at 240 h in data set [2] is more than 200 mg/kg. In addition, the 50% effective dose (ED50) was 1.5 mg/kg in data set [3] and 1.7 mg/kg in data set [4]. The selectivity ratio in data set [5] is more than 133. Also, in data set [6], the Activity is listed as -0.11%.
The molecule `COc1cc(NC(C)CCCN)c2ncccc2c1` (stereo unspecified) [PRIMAQUINE] returned an IC50 in data set [1] of more than 10000 nM. For the same molecule, the LD50 at 240 h in data set [2] was determined as 55 mg/kg. In addition, the Activity in data set [6] worked out at 3.4%.
`CCN(CC)CCCC(C)Nc1ccnc2cc(Cl)ccc12` (stereo unspecified) [CHLOROQUINE] came in with a median effective dose (ED50) in data set [3] of 2 mg/kg.
Consider `CC(C)Oc1cc(NC(C)(C)CCCN)c2ncccc2n1`, for which, in data set [1], the 50% inhibitory concentration (IC50) came to 110 nM. Moreover, the LD50 at 240 h in data set [2] was determined as 167 mg/kg. In addition, the median effective dose (ED50) came to 0.33 mg/kg in data set [3] and 0.28 mg/kg in data set [4]. In addition, the selectivity ratio in data set [5] was found to be 506. The Activity in data set [6] is listed as -0.15%.
Consider `CCOc1cc(NC2(CCCN)CC2)c2nc(OC)ccc2n1`, for which half-maximal inhibition in data set [1] (IC50) required 45 nM. Moreover, the LD50 at 240 h in data set [2] was more than 200 mg/kg. In addition, the results for the ED50 in data set [3] and in data set [4] were 0.72 mg/kg and 0.65 mg/kg, respectively. For the same molecule, the selectivity ratio in data set [5] was more than 278. For the same molecule, in data set [6], the Activity is -0.1%.
In turn, `COc1ccc2nc(OC(C)C)cc(NC3(CCCN)CC3)c2n1` gave an IC50 in data set [1] of 47 nM. The molecule also gave an LD50 at 240 h in data set [2] of more than 200 mg/kg. Besides, the median effective dose (ED50) in data set [3] came to 0.31 mg/kg; in data set [4], 0.41 mg/kg. Moreover, in data set [5], the selectivity ratio is more than 645. Also, the Activity in data set [6] is -0.12%.
